Rpn11 block = Rpn11 (PSMD14) deubiquitinase inhibitors, primary screen, biochemical, fluorescence polarization, uHTS. human 26S proteasome, Ub4-pepOG fluorescence polarization; 20S core pre-blocked with epoxomicin. 360,000 tested, 0.59% active. calls only at 20 µM;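 active = inhibition at 20 µM, scaled to each plate's controls, above about 33%, limit read from the data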
IDE act = human IDE activators in live cells, primary screen, fluorescence polarization, HEK cells, FAbeta-B substrate; Insulin-degrading enzyme (Homo sapiens), P14735; FAbeta-B cleavage; 0% vehicle, 100% cell-free pure enzyme wells; activation, % at 5.96 µM; 340,000 tested, 0.073% active;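 active = activation above the mean of all tested compounds plus 3 SD, set per screening campaign, cut at about 17% in these data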
TPT1 inh = Candida albicans TPT1 enzyme inhibitors, primary screen, biochemical, fluorescence polarization. 300,000 tested, 0.81% active. recombinant caTPT1, FP RNA substrate dephosphorylation. tRNA 2'-phosphotransferase TPT1 (Candida albicans SC5314). inhibition, % at 5 µM;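 active = inhibition above the mean of all tested compounds plus 3 SD, set per screening campaign, cut at about 24% in these data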;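 also: plate controls were DMSO alone for no effect and ferristatin control at 100 nM for full effect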
CSN inh = inhibitors of CSN-mediated cullin deneddylation, primary screen, biochemical, fluorescence polarization, uHTS. 360,000 tested, 0.38% active. Purified CSN, SCF-Nedd8-OG deneddylation. inhibition, % at 12.5 µM;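 active = pattern-corrected inhibition above about 35%, with an unprinted fluorescence ratio check between 0.5 and 1.5, limit read from the data, passing the limit was not always enough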;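 also: 0% = enzyme with substrate and 100% = substrate without enzyme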
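assay system = purified human Csn5 enzyme expressed in HEK293T cells | amount = 0.24 nM enzyme | buffer or medium = Tris/NaCl/DTT buffer, pH 7.5 | reagent = 10 nM SCFSkp2-Nedd8OG | compound = one concentration, 12.5 µM, 0.25% DMSO | times = 90 min reaction at room temperature | signal = FP | read-out basis = % inhibition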
HNF4A DNA FP = change in binding of human HNF4A to DNA, primary screen, biochemical, fluorescence polarization, FITC-DNA | 1 h | activity change, % at 10 µM | 360,000 tested, 0.3% active | Hepatocyte nuclear factor 4-alpha (Homo sapiens), P41235; in the data active = activity change above about 30%, passing the limit was not always enough
Target sequence (P41235 whole entry, looked up): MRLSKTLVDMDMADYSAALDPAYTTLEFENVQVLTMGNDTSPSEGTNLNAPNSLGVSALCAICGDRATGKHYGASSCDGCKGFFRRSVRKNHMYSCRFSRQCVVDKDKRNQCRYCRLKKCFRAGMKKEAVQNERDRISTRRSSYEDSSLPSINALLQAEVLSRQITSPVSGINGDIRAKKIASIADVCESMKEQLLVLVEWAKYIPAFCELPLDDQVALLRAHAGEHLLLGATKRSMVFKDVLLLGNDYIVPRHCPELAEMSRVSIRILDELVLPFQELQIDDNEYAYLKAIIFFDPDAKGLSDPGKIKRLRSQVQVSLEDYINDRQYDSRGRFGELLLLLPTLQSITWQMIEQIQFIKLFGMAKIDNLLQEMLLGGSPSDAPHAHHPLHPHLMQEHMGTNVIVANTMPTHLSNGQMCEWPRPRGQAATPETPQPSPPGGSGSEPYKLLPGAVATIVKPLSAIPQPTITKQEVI
IDE cell inh = human IDE inhibitors in live cells, primary screen, fluorescence polarization, HEK cells, FAbetaB substrate. 320,000 tested, 0.41% active. FAbetaB cleavage. inhibition, % at 5.59 µM;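 active = percent inhibition above the average of all tested compounds plus 3 SD, set per screening campaign, cut at about 16% in these data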;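 also: IDE supplied by intact live HEK cells; FP after avidin binding of uncleaved biotin substrate so inhibition keeps polarization high; 0% = DMSO wells and 100% = 60 µM reference IDE inhibitor Ii1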
TPT1 inh confirm = Candida albicans TPT1 inhibitors, confirmation, biochemical, fluorescence polarization, triplicate; shares compounds with TPT1 inh; recombinant caTPT1, RNase T1 coupled; inhibition, % at 5 µM; 2,400 tested, 74% active; AID 2149, 2009;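 active = inhibition above the primary screen limit, the mean inhibition of all tested compounds plus 3 SD, cut at about 25% in these data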
RNase T1 counter = RNase T1 inhibitors, counter-screen for TPT1 inhibitor project, biochemical, fluorescence polarization | shares compounds with TPT1 inh | RNase T1 cleavage, 1536-well | inhibition, % at 5 µM | 2,400 tested, 83% active | AID 2153, 2009;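 active = inhibition above the solvent-only control well mean plus 3 SD, limit set per screening run, cut at about 23% in these data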;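 also: plate controls were DMSO wells with enzyme for no effect and wells without RNase T1 for full effect; inhibitors block cleavage so intact labeled substrate keeps polarization high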
Target sequence (P00651 whole entry, looked up): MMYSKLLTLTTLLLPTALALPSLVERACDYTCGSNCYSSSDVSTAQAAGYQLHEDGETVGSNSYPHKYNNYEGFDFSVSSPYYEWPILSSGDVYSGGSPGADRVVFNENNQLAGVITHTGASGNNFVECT
* = called active by the depositor; i = inactive; x = no result given. Rows were chosen to be rich in hits. Some 1.7% of all compounds tested hit in one or more screens of this group.

SMILES | Rpn11 block | IDE act | TPT1 inh | CSN inh | HNF4A DNA FP | IDE cell inh | TPT1 inh confirm | RNase T1 counter
COc1ccc(CCn2c(=N)c(C(=O)NC3CCCC3)cc3c(=O)n4ccccc4nc32)cc1 | i | 2 | 2 | -4 | 3 | 0 | x | x
COc1cccc(-c2cn3nc(C)c(C)nc3n2)c1 | i | 3 | 45* | 3 | 8 | 1 | 45* | 55*
O=C(O)CC/C(=N\Nc1ccc([N+](=O)[O-])cc1)c1ccccc1 | i | 2 | 34* | 4 | 11 | 2 | 46* | 59*
COCCN=c1scc(-c2ccco2)n1/N=C/c1ccc(O)c(O)c1O | i | -4 | 52* | 37 | -45 | 8 | 60* | 70*
CCc1ccc2c(CN3CCOCC3)cc(=O)oc2c1 | i | 4 | -1 | 2 | -4 | 2 | x | x
O=C(Nc1nc(-c2ccco2)c(-c2ccco2)s1)C1CC(=O)N(c2ccc3c(c2)OCCO3)C1 (configuration not stated) | x | 1 | 5 | 52 | -34 | 6 | x | x
CCOC(=O)CSc1ccc2nnc(-c3cccs3)n2n1 | i | 7 | 1 | 7 | 1 | -1 | x | x
CCOC(=O)C1=CNS(=O)(=O)NC1c1ccc(C)cc1 (configuration not stated) | i | 1 | x | -3 | -2 | x | x | x
CN(c1ccccc1C(=O)Nc1cccc(Cl)c1Cl)S(C)(=O)=O | i | 3 | -3 | 2 | 2 | 0 | x | x
Cc1ccc(-c2ccc(/C=N/n3cnnc3)o2)cc1Cl | i | 4 | 62* | 2 | 5 | 4 | 2 | 5
CCOC(=O)N1CCN(/C=C(\C#N)c2nc3ccccc3s2)CC1 | x | 2 | 75* | 6 | 29 | 7 | 44* | 54*
COc1ccc2c(c1)O[C@H](c1ccc3c(c1)OCO3)[C@@H](OC(=O)Nc1cc(OC)c(OC)c(OC)c1)C2=O | x | x | 1 | x | x | -3 | x | x
Cc1ccc(Cc2c(-c3ccco3)nc3c(C)cc(Br)cn23)cc1 | i | x | x | 18 | 7 | x | x | x
N#CC1=C(N)OC2=C(CC/C2=C\c2ccccc2)C1c1ccccc1 (configuration not stated) | x | -30 | 83* | 35 | 20 | 13 | 85* | 88*
N=C1S/C(=C\c2ccc(-c3cccc(Cl)c3)o2)C(=O)N1c1nccs1 | i | -6 | 29* | 3 | -18 | 3 | 32* | 35*
CN1c2cccc3cccc(c23)N(C)C1c1cccs1 | i | -4 | -9 | -3 | 0 | 0 | x | x
CCSC1=N/C(=C\C=C2/Oc3ccccc3N2CC)C(=O)S1 | x | -35 | 138* | 118 | 187 | 20* | 148* | 143*
CN1CCC(N(C)S(=O)(=O)c2ccc(F)cc2F)CC1 | i | 2 | 3 | -1 | -3 | -2 | x | x
Cn1nnnc1SCc1nc2scc(-c3ccc(Cl)cc3)c2c(=O)[nH]1 | x | -1 | 29* | 12 | 39* | 7 | 50* | 59*
COc1ccc(N2CCN(C(=O)c3ccc4c(c3)NC(=O)C(CSCc3cccc(F)c3)N4)CC2)cc1 (configuration not stated) | x | x | 85* | x | x | 4 | 8 | 14
COC(=O)c1ccccc1NC(=O)Cn1c(CCC(=O)O)ccc1-c1cccs1 | i | -4 | 32* | 2 | -1 | -2 | 21 | 32*
NC(=O)c1c(NC(=O)c2ccccc2)sc2c1CCN(Cc1ccccc1)C2 | x | -26 | 71* | 46* | 66 | 6 | 56* | 66*
Cc1n[nH]c(C)c1CCNCc1ccc(OCC(O)CN2CCCCC2)cc1 (configuration not stated) | i | 5 | 2 | 3 | 7 | -4 | x | x
O=C(NNS(=O)(=O)c1ccc([N+](=O)[O-])cc1)C(=O)Nc1cccc(C(=O)O)c1 | i | 2 | -7 | 3 | 1 | 4 | x | x
Nc1c(C(=O)N/N=C/c2cccnc2)oc2nc(-c3ccco3)cc(-c3ccco3)c12 | i | x | 44* | 47 | -44 | -4 | 76* | 81*
SMILES | Rpn11 block | IDE act | TPT1 inh | CSN inh | HNF4A DNA FP | IDE cell inh | TPT1 inh confirm | RNase T1 counter
CCSc1nnc(-c2sc3nnc(-c4ccccc4)c(-c4ccccc4)c3c2N)o1 | i | -72 | 42* | 17 | 31 | 21* | 42* | 51*
NNC(=O)c1csc(-c2cccc(C(F)(F)F)c2)n1 | i | 5 | 1 | -5 | 3 | -3 | x | x
COc1ccc(C=C2CCc3ccccc3C2=O)cc1 | i | x | x | -3 | 3 | x | x | x
COCCSc1nnc(-c2cnccn2)o1 | i | 6 | -3 | 3 | -1 | 1 | x | x
CCN(CC)c1ccc(C=C2C(=O)OC(C)(C(C)(C)C)OC2=O)cc1 (configuration not stated) | x | 3 | 78* | 19 | 5 | 2 | 162* | 152*
CCc1ccc2oc(C(=O)Nc3nonc3C)c(C)c2c1 | i | 3 | -1 | -1 | -3 | -2 | x | x
COc1ccc(CCNC(=O)CSc2nnc(C(C)N(C)C)n2Cc2ccccc2)cc1OC (configuration not stated) | i | 4 | 100* | -4 | 2 | 4 | -1 | 3
CCOc1cccc2c1OC(c1cc(OC)c(OC)c(OC)c1)N1N=C(c3ccc(C)o3)CC21 (configuration not stated) | x | -5 | 115* | 22 | 129 | 3 | 10 | 15
O=C(CCN1C(=O)/C(=C/c2cccs2)SC1=S)Nc1ccccn1 | x | -5 | 33* | 14 | 33* | 7 | 31* | 42*
Cc1ccc2nc(CSc3nnc(Cc4cccs4)n3C3CCCCC3)cc(=O)n2c1 | i | -4 | -1 | 0 | -2 | 0 | x | x
COc1cc([N+](=O)[O-])ccc1-c1ccc(/C=N/NC(N)=O)o1 | x | 3 | 51* | 43* | 87* | 3 | 58* | 68*

Screens: PubChem, several laboratories
